Consider 24 compounds from ChEMBL document CHEMBL1667795, “Phosphonic pseudopeptides as human neutrophil elastase inhibitors--a combinatorial approach” (Bioorg Med Chem, 2011).

As usually defined, the inhibition is the relative decrease from the control value, in per cent.

Data set [1] is described as follows: Inhibition of chymotrypsin at 2.5 uM after 30 mins relative to control. In a few lines: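 Suc-Ala-Ala-Pro-Phe-AMC then added, fluorescence read at Ex 350/Em 460 nm. Inhibition given as percent of enzyme activity relative to the control sample.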
Data set [2] concerns the target T1, Neutrophil elastase (Homo sapiens) (UniProt P08246).
T1 sequence (whole entry): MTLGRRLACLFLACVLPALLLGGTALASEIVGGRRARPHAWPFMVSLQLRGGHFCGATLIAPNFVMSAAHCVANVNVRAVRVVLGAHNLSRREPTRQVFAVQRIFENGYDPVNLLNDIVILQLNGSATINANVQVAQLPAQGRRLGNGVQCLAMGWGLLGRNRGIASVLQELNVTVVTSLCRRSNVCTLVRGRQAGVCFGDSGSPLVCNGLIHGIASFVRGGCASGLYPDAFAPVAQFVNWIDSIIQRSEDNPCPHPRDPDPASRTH
Nature of the data set: Inhibition of human neutrophil elastase after 15 mins.

Data set [3] can be described thus: Inhibition of trypsin at 2.5 uM after 30 mins relative to control. In outline: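 Trypsin (final 2.5 nM) preincubated 30 min at 37 °C with 2.5 µM inhibitor in 0.1 M HEPES, 0.01 M CaCl2, pH 7.5. Bzl-Arg-AFC added, fluorescence read at Ex 380/Em 505 nm. Percent inhibition relative to the control sample.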
The subject of data set [4] is A549. Briefly: Cytotoxicity against human A549 cells at 250 uM after 48 hrs by MTT assay. In kind it is functional. The note with it: A549, 48 h. In a few lines: (§1)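 A549 lung cancer cells kept at 37 °C, 5% CO2, harvested by trypsinization and PBS wash. Seeded 1 × 10^4 cells/well, attached overnight, then 48 h with inhibitor diluted in medium from DMSO stocks; DMSO-only controls. MTT absorbance at 570 nm, growth as percent of untreated control, mean ± one SD.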
A general note: Tetrazolium assays rely on reduction of a dye to a coloured formazan, in cell work by metabolically active cells.

Data set [5] deals with A549. Briefly: Cytotoxicity against human A549 cells at 500 uM after 48 hrs by MTT assay. The note with it: A549, 48 h. In kind it is functional. In outline: as §1
A short description of data set [6]: Cytotoxicity against HGF at 250 uM after 48 hrs by MTT assay. The note with it: human, HGF cells; read-out: INH. In kind it is cell-based. In a few lines: (§2)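 Human gingival fibroblasts isolated from healthy gingival biopsies, grown in DMEM with 10% FBS, glutamine and penicillin/streptomycin at 37 °C, 5% CO2. Seeded 1 × 10^4 cells/well, attached overnight, then exposed 48 h to inhibitor diluted in medium from DMSO stocks; DMSO-only controls. MTT read at 570 nm, viability expressed as percent of untreated control.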

Data set [7] can be described thus: Cytotoxicity against HGF at 500 uM after 48 hrs by MTT assay. In kind it is cell-based. The note with it: human. In a few lines: as §2
Data set [8] concerns A549. Nature of the data set: Cytotoxicity against human A549 cells at 125 to 500 uM after 48 hrs by MTT assay. In kind it is functional. In a few lines: as §1

The source made the active and inactive calls. The rule behind the calls is not given here.

`CSCC[C@H](NC(=O)OCc1ccccc1)C(=O)O[C@H](C(=O)N[C@H](C(C)C)P(=O)(Oc1ccc(Cl)cc1)Oc1ccc(Cl)cc1)c1ccc([N+](=O)[O-])cc1`: the inhibition result in data set [1] and in data set [3] was “inactive” in each case. Also, the kinact/Ki (second-order inactivation rate constant) in data set [2] is 165 M⁻¹ s⁻¹.

For the compound `CSCC[C@H](NC(=O)OCc1ccccc1)C(=O)O[C@@H](Cc1ccccc1)C(=O)N[C@H](C(C)C)P(=O)(Oc1ccc(SC)cc1)Oc1ccc(SC)cc1`, the inhibition result in data set [1] and in data set [3] was “inactive” in each case. Moreover, in data set [2], the kinact/Ki (second-order inactivation rate constant) turned out to be 605 M⁻¹ s⁻¹.

As to `CCCCCC(=O)N1CCN([C@H](C(=O)N[C@H](C(C)C)P(=O)(Oc2ccc(SC)cc2)Oc2ccc(SC)cc2)c2ccc(OC)c(OC)c2)CC1`, the inhibition entry in data set [1] and in data set [3] was “inactive” in each case. Also, the kinact/Ki (second-order inactivation rate constant) in data set [2] came to 125 M⁻¹ s⁻¹.

For the compound `COc1ccc([C@H](OC(=O)[C@H](CCSC)NC(=O)OCc2ccccc2)C(=O)N[C@H](C(C)C)P(=O)(Oc2ccc(SC)cc2)Oc2ccc(SC)cc2)cc1OC`, in data set [1], the inhibition was found to be 22%. In addition, the kinact/Ki (second-order inactivation rate constant) in data set [2] amounted to 3800 M⁻¹ s⁻¹. In addition, in data set [3], the inhibition entry was “inactive”.

On to `CSCC[C@H](NC(=O)OCc1ccccc1)C(=O)O[C@@H](CCSC)C(=O)N[C@H](C(C)C)P(=O)(Oc1ccc(Cl)cc1)Oc1ccc(Cl)cc1`, for which the inhibition entry in data set [1] and in data set [3] was “inactive” in each case. In data set [4], this compound came in with an inhibition at 250 µM of 25%. The same compound registered an inhibition at 500 µM in data set [5] of 60%. In addition, the kinact/Ki (second-order inactivation rate constant) in data set [2] was found to be 40100 M⁻¹ s⁻¹.

Take `CCCCCC(=O)N1CCN([C@@H](CCSC)C(=O)N[C@H](C(C)C)P(=O)(Oc2ccc(SC)cc2)Oc2ccc(SC)cc2)CC1`: the kinact/Ki (second-order inactivation rate constant) in data set [2] amounted to 140 M⁻¹ s⁻¹. For the same compound, the inhibition entry in data set [3] was “inactive”.

Consider `COc1ccc([C@H](OC(=O)[C@H](CCSC)NC(=O)OCc2ccccc2)C(=O)N[C@H](C(C)C)P(=O)(Oc2ccc(Cl)cc2)Oc2ccc(Cl)cc2)cc1OC`, for which the inhibition in data set [1] is 21%. The kinact/Ki (second-order inactivation rate constant) in data set [2] stood at 165 M⁻¹ s⁻¹. Besides, in data set [3], the inhibition entry is “inactive”.

Turning to `CCCCN(C(=O)CNC(=O)OCc1ccccc1)[C@@H](CC(C)C)C(=O)N[C@H](C(C)C)P(=O)(Oc1ccc(SC)cc1)Oc1ccc(SC)cc1`, the inhibition result in data set [1] and in data set [3] was “inactive” throughout. Also, the kinact/Ki (second-order inactivation rate constant) in data set [2] was determined as 145 M⁻¹ s⁻¹.

`CSCC[C@H](NC(=O)OCc1ccccc1)C(=O)O[C@H](C(=O)N[C@H](C(C)C)P(=O)(Oc1ccc(SC)cc1)Oc1ccc(SC)cc1)C(C)C` came in with an inhibition in data set [1] of 15%. In addition, the kinact/Ki (second-order inactivation rate constant) in data set [2] is 5050 M⁻¹ s⁻¹. In addition, in data set [3], the inhibition result was “inactive”.

`CSCC[C@H](NC(=O)OCc1ccccc1)C(=O)O[C@H](C(=O)N[C@H](C(C)C)P(=O)(Oc1ccc(Cl)cc1)Oc1ccc(Cl)cc1)C(C)C` came in with an inhibition in data set [1] of 15%. Also, the kinact/Ki (second-order inactivation rate constant) in data set [2] is 20500 M⁻¹ s⁻¹. Further, in data set [3], the inhibition result is “inactive”.

On to `CSCC[C@H](NC(=O)OCc1ccccc1)C(=O)O[C@@H](CC(C)C)C(=O)N[C@H](C(C)C)P(=O)(Oc1ccc(SC)cc1)Oc1ccc(SC)cc1`, for which the inhibition result in data set [1] and in data set [3] was “inactive” in each case. Further, the kinact/Ki (second-order inactivation rate constant) in data set [2] came to 4400 M⁻¹ s⁻¹.

With `CSCC[C@H](NC(=O)OCc1ccccc1)C(=O)O[C@@H](CC(C)C)C(=O)N[C@H](C(C)C)P(=O)(Oc1ccc(Cl)cc1)Oc1ccc(Cl)cc1`, the inhibition entry in data set [1] and in data set [3] was “inactive” throughout. In data set [5], the inhibition at 500 µM was determined as 75%. Moreover, the kinact/Ki (second-order inactivation rate constant) in data set [2] was determined as 7250 M⁻¹ s⁻¹.

With `CCCCN(C(=O)CNC(=O)OCc1ccccc1)[C@H](C(=O)N[C@H](C(C)C)P(=O)(Oc1ccc(SC)cc1)Oc1ccc(SC)cc1)C(C)C`, in data set [1], the inhibition was determined as 8%. Also, the kinact/Ki (second-order inactivation rate constant) in data set [2] is 495 M⁻¹ s⁻¹. In data set [3], the inhibition entry is “inactive”.

`CSCC[C@H](NC(=O)OCc1ccccc1)C(=O)O[C@@H](CCSC)C(=O)N[C@H](C(C)C)P(=O)(Oc1ccc(SC)cc1)Oc1ccc(SC)cc1` had an inhibition in data set [1] of 14%. In addition, the kinact/Ki (second-order inactivation rate constant) in data set [2] is 5900 M⁻¹ s⁻¹. Besides, the inhibition entry in data set [3] is “inactive”.

Regarding `CCCCN(C(=O)CNC(=O)OCc1ccccc1)[C@@H](Cc1ccccc1)C(=O)N[C@H](C(C)C)P(=O)(Oc1ccc(SC)cc1)Oc1ccc(SC)cc1`, the inhibition in data set [1] is 14%. The kinact/Ki (second-order inactivation rate constant) in data set [2] is 1360 M⁻¹ s⁻¹. Moreover, the inhibition entry in data set [3] is “inactive”.

`CSCC[C@H](NC(=O)OCc1ccccc1)C(=O)O[C@H](C(=O)N[C@H](C(C)C)P(=O)(Oc1ccc(Cl)cc1)Oc1ccc(Cl)cc1)c1ccc(F)cc1` gave an inhibition in data set [1] of 16%. Further, the kinact/Ki (second-order inactivation rate constant) in data set [2] was 215 M⁻¹ s⁻¹. For the same compound, the inhibition entry in data set [3] is “inactive”.

Turning to `CCCCCC(=O)N1CCN([C@H](C(=O)N[C@H](C(C)C)P(=O)(Oc2ccc(SC)cc2)Oc2ccc(SC)cc2)c2ccc(F)cc2)CC1`, the inhibition entry in data set [1] and in data set [3] was “inactive” in each case. Besides, in data set [2], the kinact/Ki (second-order inactivation rate constant) turned out to be 330 M⁻¹ s⁻¹.

For the compound `CCCCCC(=O)N1CCN([C@H](C(=O)N[C@H](C(C)C)P(=O)(Oc2ccc(SC)cc2)Oc2ccc(SC)cc2)c2ccc([N+](=O)[O-])cc2)CC1`, the inhibition result in data set [1] and in data set [3] was “inactive” each time. For the same compound, the kinact/Ki (second-order inactivation rate constant) in data set [2] was determined as 140 M⁻¹ s⁻¹.

Consider `CSCC[C@H](NC(=O)OCc1ccccc1)C(=O)O[C@H](C(=O)N[C@H](C(C)C)P(=O)(Oc1ccc(SC)cc1)Oc1ccc(SC)cc1)c1ccc(F)cc1`, for which the inhibition result in data set [1] and in data set [3] was “inactive” each time. The kinact/Ki (second-order inactivation rate constant) in data set [2] came to 4850 M⁻¹ s⁻¹.

Turning to `CSCC[C@H](NC(=O)OCc1ccccc1)C(=O)O[C@@H](CCc1ccccc1)C(=O)N[C@H](C(C)C)P(=O)(Oc1ccc(Cl)cc1)Oc1ccc(Cl)cc1`, the inhibition result in data set [1] and in data set [3] was “inactive” each time. For the same compound, the kinact/Ki (second-order inactivation rate constant) in data set [2] turned out to be 1620 M⁻¹ s⁻¹.

Consider `CSCC[C@H](NC(=O)OCc1ccccc1)C(=O)O[C@H](C(=O)N[C@H](C(C)C)P(=O)(Oc1ccc(SC)cc1)Oc1ccc(SC)cc1)c1ccc([N+](=O)[O-])cc1`, for which the inhibition entry in data set [1] and in data set [3] was “inactive” throughout. The kinact/Ki (second-order inactivation rate constant) in data set [2] was 430 M⁻¹ s⁻¹.

For the compound `CSCC[C@H](NC(=O)OCc1ccccc1)C(=O)O[C@@H](CCc1ccccc1)C(=O)N[C@H](C(C)C)P(=O)(Oc1ccc(SC)cc1)Oc1ccc(SC)cc1`, the inhibition entry in data set [1] and in data set [3] was “inactive” in each case. Besides, in data set [2], the kinact/Ki (second-order inactivation rate constant) came out at 765 M⁻¹ s⁻¹.

`CCCCN(C(=O)CNC(=O)OCc1ccccc1)[C@@H](CCc1ccccc1)C(=O)N[C@H](C(C)C)P(=O)(Oc1ccc(SC)cc1)Oc1ccc(SC)cc1` registered an inhibition in data set [1] of 15%. The same compound registered an inhibition at 250 µM in data set [4] of 70%. In addition, the cytotoxicity at 48 h, 250 µM in data set [6] stood at 10%. Besides, the Activity result in data set [7] is on record as “Toxic”. The “inhibition (INH)” value in data set [8] is reported as 50%. For the same compound, in data set [2], the kinact/Ki (second-order inactivation rate constant) was found to be 1420 M⁻¹ s⁻¹. Moreover, in data set [3], the inhibition entry is “inactive”.

For the compound `CSCC[C@H](NC(=O)OCc1ccccc1)C(=O)O[C@@H](Cc1ccccc1)C(=O)N[C@H](C(C)C)P(=O)(Oc1ccc(Cl)cc1)Oc1ccc(Cl)cc1`, the inhibition result in data set [1] and in data set [3] was “inactive” throughout. Besides, the kinact/Ki (second-order inactivation rate constant) in data set [2] turned out to be 695 M⁻¹ s⁻¹.
